Data as given in PubChem BioAssay.
Activity calls are given as the source filed them.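 How the source made its calls, unless noted: active means viability at or under a set limit in both replicates, limit being median viability minus 3 SD (cut at about 48% in these data, passing the limit was not always enough); inconclusive means at or under the limit in just one replicate; inactive means at or above the limit in both replicates.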

Columns and labels:
[1] = Her2 expression decrease, cell viability multiplex – SKBR3 breast tumor cells, AlphaScreen, ATP viability, primary screen (AID 461;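 active means Her2 level under about 52% in both replicate screens, with viability over 70% of control, limit read from the data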;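 on Her2 level: lower value means less Her2 protein in the cells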;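 on viability: percent of carrier control wells set as 100% viability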); conditions: SKBR3 Her2 protein level, 18-24 h, measured here: SKBR3 viability, ATP luminescence, at 10 µM
[2] = target: Receptor tyrosine-protein kinase erbB-2 (Homo sapiens) (UniProt P04626); assay: as above; conditions: 18-24 h, at 10 µM, stronger effect = lower value
Chain of Receptor tyrosine-protein kinase erbB-2 (Homo sapiens) (P04626 whole entry, looked up): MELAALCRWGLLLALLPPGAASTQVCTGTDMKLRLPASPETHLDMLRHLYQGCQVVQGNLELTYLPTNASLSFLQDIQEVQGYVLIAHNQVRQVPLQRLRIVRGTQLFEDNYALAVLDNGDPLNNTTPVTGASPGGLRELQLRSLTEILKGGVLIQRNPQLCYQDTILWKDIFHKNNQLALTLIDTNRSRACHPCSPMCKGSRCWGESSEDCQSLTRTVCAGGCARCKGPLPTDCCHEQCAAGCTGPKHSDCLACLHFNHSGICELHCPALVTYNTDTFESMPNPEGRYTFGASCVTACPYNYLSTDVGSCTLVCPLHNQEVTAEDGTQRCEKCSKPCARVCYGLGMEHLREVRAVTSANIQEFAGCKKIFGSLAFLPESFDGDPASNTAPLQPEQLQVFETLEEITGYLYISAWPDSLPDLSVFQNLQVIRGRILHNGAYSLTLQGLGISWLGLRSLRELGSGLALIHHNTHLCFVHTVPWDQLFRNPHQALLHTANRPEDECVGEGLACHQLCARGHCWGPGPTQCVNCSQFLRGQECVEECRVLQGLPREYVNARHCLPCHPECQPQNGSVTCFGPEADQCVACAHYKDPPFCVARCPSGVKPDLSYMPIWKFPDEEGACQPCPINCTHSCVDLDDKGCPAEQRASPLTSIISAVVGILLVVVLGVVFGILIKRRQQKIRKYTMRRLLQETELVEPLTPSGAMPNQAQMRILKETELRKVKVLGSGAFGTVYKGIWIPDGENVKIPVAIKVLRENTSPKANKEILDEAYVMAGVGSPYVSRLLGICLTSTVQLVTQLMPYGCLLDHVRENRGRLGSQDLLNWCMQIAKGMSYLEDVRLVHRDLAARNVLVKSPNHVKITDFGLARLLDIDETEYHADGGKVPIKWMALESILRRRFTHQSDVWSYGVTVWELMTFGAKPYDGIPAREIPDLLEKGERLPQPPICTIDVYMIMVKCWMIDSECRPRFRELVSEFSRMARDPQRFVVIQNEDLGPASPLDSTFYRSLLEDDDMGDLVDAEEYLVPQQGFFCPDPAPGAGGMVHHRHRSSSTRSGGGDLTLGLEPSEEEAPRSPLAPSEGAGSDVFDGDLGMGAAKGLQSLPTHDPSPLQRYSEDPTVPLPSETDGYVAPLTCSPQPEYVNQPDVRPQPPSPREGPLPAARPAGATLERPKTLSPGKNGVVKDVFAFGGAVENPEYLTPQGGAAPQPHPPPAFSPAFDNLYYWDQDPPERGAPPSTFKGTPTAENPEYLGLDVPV

[3] = reduced viability of SK-BR-3 breast cancer cells – cell-based, 24 h, human, pilot screen (AID 572;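 active means viability at or below 10% of carrier control in both of two separate runs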;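 further: compound exposure lasted between 18 and 24 h rather than exactly 24 h; 100% = carrier-treated control wells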); conditions: SK-BR-3 viability, CellTiter-Glo luminescence, at 10 µM, stronger effect = lower value
[4] = HUVEC growth inhibition – cell-based, human, primary screen (AID 575;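 active means viability at or below 30% in both replicate assays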;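 further: 100% = median of untreated cell wells with 0.1% DMSO on each plate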); conditions: HUVEC proliferation, CellTiter-Glo luminescence, 72 h; at 10 µM; stronger effect = lower value
Outline: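 Test system: HUVEC primary cells. Quantity: 1250 endothelial cells in each well. Dosing: single-point 10 µM, DMSO 0.1% final. Incubation: 72 h treatment at 37 °C. Measured by: CTG luminescence. Control set: DMSO cell controls and MePR drug controls. Plate: collagen-coated 384-well format.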

[5] = H69AR cell proliferation blockers – human, duplicate replicates, primary screen (AID 580); conditions: H69AR lung tumor cells viability, ATP luminescence, 72 h; at 10 µM; stronger effect = lower value;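 further: 100% = mean luminescence of untreated wells and 0% = no signal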
[6] = MRP1 drug-resistance reversers in H69AR cells – cell-based, doxorubicin co-treatment, pilot screen (AID 601;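 active means viability loss from added drug above about 55%, and viability with drug at most 40%, in both replicates, limit read from the data, passing the limit was not always enough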); conditions: CellTiter-Glo, 72 h, at 10 µM; for differential viability (reversal): stronger effect = higher value
[7] = yeast transport mutant growth inhibition pilot in 384-well plates, post-Golgi transport modulator project (AID 636; in the data active means inhibition above about 31%); conditions: absorbance 615 nm, about 18 h, stronger effect = higher value
[8] = growth suppression of yeast trafficking mutant, preliminary HTS, modulators of trafficking downstream of Golgi apparatus project, 1536-format plate, OD 615 nm (AID 637; in the data active means inhibition above about 30%); conditions: yeast transport mutant growth, absorbance 615 nm, 18 h; stronger effect = higher value
[9] = H69AR cells + 2 uM doxorubicin, measured here: viability with 2 uM doxorubicin, stronger effect = lower value
[10] = H69AR cells, compound alone cytotoxicity

| SMILES | viability [1] [%] | Her2 level [2] | viability [3] | viability [4] | viability [5] | differential viability (reversal) ([6]; H69AR cells + 2 uM doxorubicin) | viability [6, 9] [%] | viability [6, 10] [%] | inhibition [7] | inhibition [8] |
| --- | --- | --- | --- | --- | --- | --- | --- | --- | --- | --- |
| O=C(NCC1CCCO1)C1CCCN(Cc2cnn(-c3ccccc3)c2-n2cccc2)C1 (stereo not given) | 83.5 | 124% (inactive) | 83.5% (inactive) | 83.4% (inactive) | 85.2% (inactive) | 40.7% (inactive) | 44.5 | 85.2 | -1.45% (inactive) | -8.33% (inactive) |
| CCc1ccccc1NC(=O)CCc1nc(-c2ccc(C)cc2)no1 | 95 | 71.5% (inactive) | 95% (inactive) | 83% (inactive) | 99.3% (inactive) | 3.1% (inactive) | 96.2 | 99.3 | -4.61% (inactive) | -3.67% (inactive) |
| CCC(c1nnnn1C(C)(C)C)N1CCN(C2CCCC2)CC1 (stereo not given) | 98.5 | 114% (inactive) | 98.5% (inactive) | 103% (inactive) | 107% (inactive) | 17.5% (inactive) | 89.3 | 107 | 1.2% (inactive) | 4.59% (inactive) |
| FC(F)Sc1nnc(-c2cccs2)n1-c1ccccc1 | 101 | 92% (inactive) | 101% (inactive) | 93.6% (inactive) | 98% (inactive) | 10.1% (inactive) | 87.9 | 98 | -7.33% (inactive) | 2.74% (inactive) |
| NC(=O)NC(=O)CSc1cccc(C(F)(F)F)c1 | 138 | 94.5% (inactive) | 138% (inactive) | 90.1% (inactive) | 88.2% (inactive) | 1.01% (inactive) | 87.2 | 88.2 | -8.63% (inactive) | 2.22% (inactive) |
| Cc1ccc(C)c2[nH]c(=O)c(CN(CCN3CCCC3)C(=O)Nc3cccc(Cl)c3)cc12 | 87 | 84% (inactive) | 87% (inactive) | 15.6% (active) | 26.6% (active) | -6.23% (inactive) | 32.8 | 26.6 | -8.22% (inactive) | -0.32% (inactive) |
| CC(C)C(NC(=O)c1ccccc1NC(=O)c1ccco1)C(=O)O (stereo not given) | 114 | 77.5% (inactive) | 114% (inactive) | 94.8% (inactive) | 91.6% (inactive) | 2.44% (inactive) | 89.1 | 91.6 | -8.24% (inactive) | 6.98% (inactive) |
| c1ccc(-c2cn3c4c(sc3n2)CCCC4)cc1 | 89 | 76% (inactive) | 89% (inactive) | 46% (inactive) | 39.9% (active) | -25.4% (inactive) | 65.2 | 39.9 | -2.37% (inactive) | 1.27% (inactive) |
| O=C(NCc1ccco1)c1cnc2n(c1=O)CCS2 | 101 | 94.5% (inactive) | 101% (inactive) | 91.3% (inactive) | 89.5% (inactive) | 0.265% (inactive) | 89.2 | 89.5 | 0.78% (inactive) | -1.48% (inactive) |
| CCN(CC)S(=O)(=O)c1ccc(N2CCCC2)c(C(=O)OCC(=O)/C(C#N)=C(\C)N)c1 | 91 | 92.5% (inactive) | 91% (inactive) | 66.7% (inactive) | 82.6% (inactive) | -11.1% (inactive) | 93.7 | 82.6 | -6.4% (inactive) | 1.97% (inactive) |
| Cn1c(=O)c2c(nc(CN3CCCCC3)n2CCc2ccccc2)n(C)c1=O | 87 | 107% (inactive) | 87% (inactive) | 111% (inactive) | 91.9% (inactive) | -1.94% (inactive) | 93.9 | 91.9 | 2.27% (inactive) | 13.8% (inactive) |
| O=C(Nc1ccccc1C(F)(F)F)c1cc(S(=O)(=O)N2CCOCC2)ccc1F | 96.5 | 91.5% (inactive) | 96.5% (inactive) | 102% (inactive) | 90.4% (inactive) | 8.93% (inactive) | 81.5 | 90.4 | -6.49% (inactive) | 1.43% (inactive) |
| COc1cc2[nH]c(=O)c(C(=O)NCCCN3CCCCC3)c(O)c2cc1OC | 99.5 | 99% (inactive) | 99.5% (inactive) | 99.5% (inactive) | 98.7% (inactive) | 7.58% (inactive) | 91.1 | 98.7 | -6.35% (inactive) | 1.11% (inactive) |
| CCC(C)(C)NC(=O)CN(Cc1ccc2c(c1)OCO2)C(=O)CCC(=O)Nc1ccccn1 | 132 | 118% (inactive) | 132% (inactive) | 105% (inactive) | 92.5% (inactive) | 2.38% (inactive) | 90.1 | 92.5 | -5.06% (inactive) | -2.3% (inactive) |
| O=C(CN(Cc1ccco1)C(=O)CNS(=O)(=O)c1ccc(F)cc1)NCCc1ccccc1 | 78 | 91.5% (inactive) | 78% (inactive) | 85.8% (inactive) | 91.9% (inactive) | 0.9% (inactive) | 91 | 91.9 | -6.35% (inactive) | -2.79% (inactive) |
